This note sets out measurements from ChEMBL document CHEMBL3792331, “Identification and synthesis of potent and selective pyridyl-isoxazole based agonists of sphingosine-1-phosphate 1 (S1P1)” (Bioorg Med Chem Lett, 2016).

Structures are written as SMILES.

The test system of series [1] is Rattus norvegicus. Nature of the series: Reduction in circulating lymphocytes in Lewis rat at 1 mg/kg, po after 4 hrs. Type of series: functional. The method, boiled down: (§1)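 Healthy Lewis rats dosed orally with test article as solution or suspension in vehicle, or vehicle alone. Blood drawn at 4 h and 24 h. Circulating lymphocyte percentage measured by hematology analyzer, expressed as reduction versus the vehicle group. Group average, n = 3–4.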

The nature of series [2]: Selectivity index, ratio of EC50 for agonist activity at human S1P3 receptor expressed in EDG3-Ga15-bla HEK293T cell membranes to EC50 for agonist activity at human S1P1 receptor expressed in CHO cell membranes. Type of series: cell-based. The method, boiled down: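 S1P3/S1P1 ratio of GTPγ[35S] EC50s. Membranes from EDG3-Ga15-bla HEK293T (S1P3) or S1P1/CHO cells, […], 0.2 nM final [35S]GTP. HEPES pH 7.5 buffer with MgCl2, NaCl, EGTA, DTT, GDP, BSA and saponin. 45 min at room temperature, filtration read-out. Each EC50 taken at 50% of the compound's own Ymax.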

The test system of series [3] is Rattus norvegicus. Nature of the series: Reduction in circulating lymphocytes in Lewis rat at 1 mg/kg, po after 24 hrs. The class given is functional. A digest of the protocol:
as §1

Series [4] is described as follows: Plasma concentration Lewis rat at 1 mg/kg, po after 24 hrs. The class given is ADME, organism-based. The method, boiled down: (§2)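 Lewis rats given 1.0 mg/kg orally as solution or suspension in vehicle. Plasma drug concentration measured in blood drawn at 4 h and 24 h; 4 h/24 h ratio taken from these values.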
Series [5] relates to Plasma. Nature of the series: Ratio of plasma concentration Lewis rat at 1 mg/kg, po after 4 hrs to plasma concentration Lewis rat at 1 mg/kg, po after 24 hrs. The class given is ADME, organism-based. To be noted: in vivo. A digest of the protocol: as §2
Series [6] is described as follows: Plasma concentration Lewis rat at 1 mg/kg, po after 4 hrs. The class given is ADME, organism-based. The method, boiled down: as §2
For series [7], the target named is Sphingosine 1-phosphate receptor 3 (Homo sapiens, UniProt Q99500). Nature of the series: Agonist activity at human S1P3 receptor expressed in EDG3-Ga15-bla HEK293T cell membranes assessed as stimulation of [35S]GTPgamma binding incubated for 45 mins by liquid scintillation counting method. Set-up: species or system HEK-293T. The method, boiled down: (§3)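 Membranes from S1P1/CHO cells (S1P1) or EDG3-Ga15-bla HEK293T cells (S1P3), final protein […], with 3-fold compound dilutions. Buffer: 20 mM HEPES pH 7.5, 10 mM MgCl2, 150 mM NaCl, 1 mM EGTA, 1 mM DTT, GDP, 0.1% fatty acid free BSA, saponin. [35S]GTP 0.2 nM final. Room temperature, 45 min. Filtered, washed with water, dried 60 °C. EC50 taken at 50% of each compound's Ymax.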
Chain of Sphingosine 1-phosphate receptor 3 (Q99500 whole entry): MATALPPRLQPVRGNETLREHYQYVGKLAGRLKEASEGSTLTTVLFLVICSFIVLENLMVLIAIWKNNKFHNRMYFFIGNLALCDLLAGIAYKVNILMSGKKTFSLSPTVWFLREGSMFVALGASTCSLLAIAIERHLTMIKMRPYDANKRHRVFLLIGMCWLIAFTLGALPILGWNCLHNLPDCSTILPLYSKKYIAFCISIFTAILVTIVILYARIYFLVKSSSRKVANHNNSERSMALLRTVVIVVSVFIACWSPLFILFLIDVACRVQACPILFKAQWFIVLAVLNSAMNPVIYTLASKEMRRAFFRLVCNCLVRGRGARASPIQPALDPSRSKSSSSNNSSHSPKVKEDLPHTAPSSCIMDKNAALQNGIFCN

For series [8], the target named is Sphingosine 1-phosphate receptor 1 (Homo sapiens, UniProt P21453). Nature of the series: Agonist activity at human S1P1 receptor expressed in CHO cell membranes assessed as stimulation of [35S]GTPgamma binding incubated for 45 mins by liquid scintillation counting method. The method, boiled down:
as §3

Chain of Sphingosine 1-phosphate receptor 1 (P21453 whole entry): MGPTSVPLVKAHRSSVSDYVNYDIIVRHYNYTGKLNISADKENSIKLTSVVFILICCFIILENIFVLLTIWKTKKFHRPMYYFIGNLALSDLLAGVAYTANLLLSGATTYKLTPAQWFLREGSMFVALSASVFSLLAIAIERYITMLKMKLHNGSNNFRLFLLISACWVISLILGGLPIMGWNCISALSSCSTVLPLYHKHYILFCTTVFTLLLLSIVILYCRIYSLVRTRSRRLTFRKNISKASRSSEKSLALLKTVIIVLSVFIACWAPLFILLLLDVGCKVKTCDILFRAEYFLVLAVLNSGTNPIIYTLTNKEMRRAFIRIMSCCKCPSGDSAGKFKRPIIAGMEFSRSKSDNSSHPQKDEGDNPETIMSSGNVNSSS

In general, inhibition in vivo refers to the drop in the measured response relative to a control, in per cent. Read a low inhibition in vivo as a weak effect. `CCCc1c(-c2nc(-c3ccc(CN4CC(C(=O)O)C4)cc3)no2)noc1-c1ccccn1`: the results for the inhibition in vivo at 1 mg/kg in series [1] and in series [3] were 81% and 53%, respectively. Moreover, in series [2], the Ratio EC50 amounted to 2500. Also, the concentration at 24 h in series [4] was 9.9 nM. In series [5], the Ratio came out at 30. The molecule also had a concentration at 4 h in series [6] of 292 nM.
The EC50 is the concentration at which the effect is half-maximal. Regarding `CC(C)c1c(-c2nc(-c3ccc(CN4CC(C(=O)O)C4)cc3)no2)noc1-c1ccccn1`, in series [7], the concentration for a half-maximal effect (EC50) was 8200 nM. Further, the inhibition in vivo at 1 mg/kg came out at 84% in series [1] and 64% in series [3]. Also, the Ratio EC50 in series [2] was 8200. The concentration at 24 h in series [4] was 31 nM. For the same molecule, the Ratio in series [5] came out at 22. Also, in series [6], the concentration at 4 h amounted to 686 nM.
For the molecule `O=C(O)C1CN(Cc2ccc(-c3noc(-c4onc(-c5ccccc5)c4C(F)(F)F)n3)cc2)C1`, the inhibition in vivo at 1 mg/kg in series [1] was found to be 78%; in series [3], 91%. In addition, in series [5], the Ratio is listed as 3. For the same molecule, in series [6], the concentration at 4 h is 2130 nM.
In the case of `CCc1c(-c2nc(-c3ccc(CN4CC(C(=O)O)C4)cc3)no2)noc1-c1ccccn1`, the results for the inhibition in vivo at 1 mg/kg in series [1] and in series [3] were 84% and 58%, respectively. In addition, the Ratio EC50 in series [2] is 550. Also, in series [8], the EC50 was determined as 3.4 nM. Besides, the concentration at 24 h in series [4] is 64 nM. For the same molecule, the Ratio in series [5] is 15. This molecule registered a concentration at 4 h in series [6] of 972 nM.
With `CCCc1c(-c2ccccn2)noc1-c1nc(-c2ccc(CN3CC(C(=O)O)C3)cc2)no1`, the EC50 was 630 nM in series [7] and 0.21 nM in series [8]. Besides, the inhibition in vivo at 1 mg/kg in series [1] is 82%; in series [3], 85%. Further, in series [2], the Ratio EC50 was determined as 3000. Besides, the concentration at 24 h in series [4] turned out to be 26 nM. In addition, the Ratio in series [5] is given as 12. Further, the concentration at 4 h in series [6] amounted to 318 nM.
